The values below come from ChEMBL document CHEMBL1144121, “Umbelliferone analogues and their potential to inhibit Benzo(a)pyrene- and hydrogen peroxide-induced mutations” (J Nat Prod, 1999).

The structures appear in SMILES notation.

The subject of series [1] is Salmonella typhimurium. As to the kind of experiment: Antimutagenic activity in Salmonella Typhimurium TA100 assessed as protection against benzo[a]pyrene-induced mutation at 2 ug/plate after 2 days by modified Ames test. The series is classed as functional, Salmonella enterica subsp. enterica serovar Typhimurium. An outline of the steps: (§1)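 S. typhimurium TA100 grown 15 h at 37 °C in Oxoid Nutrient Broth No. 2 with shaking to about (1-2) × 10^8 cells/mL. Culture in histidine/biotin-supplemented top agar with 5 μg benzo(a)pyrene plus 50 μL S9 and test compound. Plated on Vogel-Bonner E medium, 37 °C for 2 days. His+ revertants scored on 3 plates, averaged, and % protection taken relative to mutagen minus spontaneous revertants.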
A general note: The Ames test uses bacterial strains that need an amino acid and regain growth without it when mutated back.

Series [2] concerns Salmonella typhimurium. Put plainly: Antimutagenic activity in Salmonella Typhimurium TA102 assessed as protection against hydrogen peroxide-induced mutation at 1 ug/plate after 2 days by modified Ames test. The series is classed as functional, Salmonella enterica subsp. enterica serovar Typhimurium. In a few lines: (§2)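 S. typhimurium TA102 grown 15 h at 37 °C in Oxoid Nutrient Broth No. 2 with shaking to about (1-2) × 10^8 cells/mL. Culture in histidine/biotin-supplemented top agar with 100 μg hydrogen peroxide and test compound. Plated on Vogel-Bonner E medium, 37 °C for 2 days. His+ revertants scored on 3 plates, averaged, and % protection taken relative to mutagen-induced revertants minus spontaneous revertants.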

Series [3] concerns Salmonella typhimurium. As to the kind of experiment: Antimutagenic activity in Salmonella Typhimurium TA102 assessed as protection against hydrogen peroxide-induced mutation at 4 ug/plate after 2 days by modified Ames test. The series is classed as functional, Salmonella enterica subsp. enterica serovar Typhimurium. The conditions noted are these: at 4 µg/plate.
Series [4] has as its system Salmonella typhimurium. As to the kind of experiment: Antimutagenic activity in Salmonella Typhimurium TA100 assessed as protection against benzo[a]pyrene-induced mutation at 4 ug/plate after 2 days by modified Ames test. Type of series: functional, Salmonella enterica subsp. enterica serovar Typhimurium. In a few lines:
as §1

The test system of series [5] is Salmonella typhimurium. Put plainly: Antimutagenic activity in Salmonella Typhimurium TA102 assessed as protection against hydrogen peroxide-induced mutation at 2 ug/plate after 2 days by modified Ames test. The series is classed as functional, Salmonella enterica subsp. enterica serovar Typhimurium. An outline of the steps:
as §2

Series [6] has as its system Salmonella typhimurium. As to the kind of experiment: Antimutagenic activity in Salmonella Typhimurium TA100 assessed as protection against benzo[a]pyrene-induced mutation at 8 ug/plate after 2 days by modified Ames test. The series is classed as functional, Salmonella enterica subsp. enterica serovar Typhimurium. The conditions noted are these: at 8 µg/plate.
For series [7], the system named is Salmonella typhimurium. As to the kind of experiment: Antimutagenic activity in Salmonella Typhimurium TA102 assessed as protection against hydrogen peroxide-induced mutation at 8 ug/plate after 2 days by modified Ames test. Type of series: functional, Salmonella enterica subsp. enterica serovar Typhimurium. The conditions noted are these: at 8 µg/plate.
The test system of series [8] is Salmonella typhimurium. Put plainly: Antimutagenic activity in Salmonella Typhimurium TA100 assessed as protection against benzo[a]pyrene-induced mutation at 16 ug/plate after 2 days by modified Ames test. The series is classed as functional, Salmonella enterica subsp. enterica serovar Typhimurium. As to conditions: at 16 µg/plate.
Series [9] concerns Salmonella typhimurium. As to the kind of experiment: Antimutagenic activity in Salmonella Typhimurium TA100 assessed as protection against benzo[a]pyrene-induced mutation at 32 ug/plate after 2 days by modified Ames test. Type of series: functional, Salmonella enterica subsp. enterica serovar Typhimurium. The conditions noted are these: at 32 µg/plate.
Series [10] in a line: Cytotoxicity against Salmonella Typhimurium TA100 assessed as maximum non-toxic concentrations after 15 hrs by ELISA. As to conditions: salmonella enterica subsp. enterica serovar typhimurium, Salmonella Typhimurium TA100 bacteria. For orientation: In an ELISA, binding on a coated surface is turned into a signal by an enzyme label.

Regarding `C#CC(C)(C)Oc1ccc2ccc(=O)oc2c1`, the Activity was determined as 10% with Salmonella typhimurium [1]; 0% in the series with Salmonella typhimurium [2]; 11% with Salmonella typhimurium [3]; 15% with Salmonella typhimurium [4]; 0% in the series on Salmonella typhimurium [5]; 25% in the series on Salmonella typhimurium [6].
In the case of `O=c1ccc2ccc(O)cc2o1` [UMBELLIFERONE], the Activity stood at 28% in the series on Salmonella typhimurium [7]; 39% with Salmonella typhimurium [8]; 13% in the series with Salmonella typhimurium [3]; 10% with Salmonella typhimurium [4]; 7% in the series with Salmonella typhimurium [5]; 22% in the series on Salmonella typhimurium [6].
Regarding `CC1=CC[C@@H](O)C(C)(C)[C@H]1CC/C(C)=C/COc1ccc2ccc(=O)oc2c1`, the Activity in the series on Salmonella typhimurium [9] came out at 45%.
Take `O=c1ccc2ccc(OCC3CCCCC3)cc2o1` [UMBELLIFERONECYCLOHEXYLMETHYL ETHER]: the Activity is given as 39% in the series with Salmonella typhimurium [7]; 54% with Salmonella typhimurium [8]; 5% with Salmonella typhimurium [3]; 33% in the series with Salmonella typhimurium [4]; 0% with Salmonella typhimurium [5]; 44% with Salmonella typhimurium [6]. Further, the MNTC at 15 h in [10] worked out at 16 µg/mL.
With `CC(C)=CCOc1ccc2ccc(=O)oc2c1` [7-PRENYLOXYCOUMARIN], the Activity was found to be 19% with Salmonella typhimurium [1]; 9% in the series on Salmonella typhimurium [2]; 17% in the series on Salmonella typhimurium [3]; 29% in the series on Salmonella typhimurium [4]; 14% with Salmonella typhimurium [5]; 36% in the series on Salmonella typhimurium [6].
As to `COc1ccc2ccc(=O)oc2c1` [HERNIARIN], the Activity with Salmonella typhimurium [1] was determined as 21%; in the series with Salmonella typhimurium [2] it was 0%; in the series on Salmonella typhimurium [3] it was 11%; in the series with Salmonella typhimurium [4] it was 28%; with Salmonella typhimurium [5], 10%; in the series on Salmonella typhimurium [6] it was 36%.
As for `CC1(C)C=Cc2c(ccc3ccc(=O)oc23)O1` [SESALIN], the Activity is given as 22% in the series with Salmonella typhimurium [7]; 20% with Salmonella typhimurium [8]; 8% with Salmonella typhimurium [3]; 1% in the series on Salmonella typhimurium [4]; 0% with Salmonella typhimurium [5]; 8% in the series with Salmonella typhimurium [6].
